Results taken from ChEMBL document CHEMBL4024783, “Alkylated Piperazines and Piperazine-Azole Hybrids as Antifungal Agents” (J Med Chem, 2018).
≈ marks a conversion by molar mass, not a printed value. Calls of active or inactive are those of the source. No cut-off for these calls is given here.

Tests used:
Aspergillus nidulans [1] = assay: Ratio of MIC in presence of 10% FBS to MIC in absence of 10% FBS for Aspergillus nidulans ATCC 38163; type: functional
How it was run: (§1)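 MIC broth dilution run in parallel in RPMI 1640 with or without 10% fetal bovine serum against C. albicans ATCC 10231, C. parapsilosis ATCC 22019 and A. nidulans ATCC 38163.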

Candida albicans [2] = assay: Antibiofilm activity against voriconazole resistant Candida albicans ATCC 64124 sessile cells incubated for 24 hrs by XTT reduction assay; type: functional; settings: ATCC 64124, 24 h
How it was run: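 Strain B grown overnight in YPD broth at 35 °C, diluted to OD600 0.1 (~10^6 CFU/mL), then grown statically for 24 h at 37 °C to form biofilm. Washed with PBS, then drug in RPMI 1640 at 0.12–62.5 µg/mL for 24 h at 37 °C. Read-out: XTT 0.5 mg/mL with menadione 1 µM, 2 h, A490. SMIC50/SMIC80 are 50%/80% decreases versus drug-free biofilm. Duplicate.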

Candida albicans [3] = assay: Antifungal activity against itraconazole and fluconazole resistant Candida albicans ATCC MYA-1237 after 48 hrs by broth dilution method; type: functional; settings: Candida albicans, ATCC MYA-1237, 48 h
How it was run: (§2)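 CLSI M27-A3 broth microdilution with minor modifications. Overnight YPD culture grown at 35 °C, 200 rpm, adjusted to OD600 0.12, diluted in RPMI 1640 buffered to pH 7.0 with 0.165 M MOPS to a final 1–2 × 10^3 CFU/mL. Test compounds at 0.015–31.3 µg/mL, 48 h at 35 °C, DMSO <1.25%. […] Triplicate.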

Candida albicans [4] = assay: Antifungal activity against Candida albicans ATCC 10231 after 48 hrs by broth dilution method; type: functional; settings: ATCC 10231, 48 h
Candida parapsilosis [5] = assay: Antifungal activity against Candida parapsilosis ATCC 22019 after 48 hrs by broth dilution method; type: functional
Pichia kudriavzevii = assay: Antifungal activity against Candida krusei ATCC 6258 after 48 hrs by broth dilution method; type: functional
How it was run: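 Yeasts tested per CLSI M27-A3 with minor changes. An overnight YPD culture (35 °C, 200 rpm) was adjusted to OD600 0.12 and diluted in MOPS-buffered RPMI 1640 (pH 7.0) to a final 1–2 × 10^3 CFU/mL. Compounds 0.015–31.3 µg/mL, DMSO <1.25%.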

Candida albicans [6] = assay: Ratio of MIC in presence of 10% FBS to MIC in absence of 10% FBS for Candida albicans ATCC 10231; type: functional; how it was run: as §1
Candida parapsilosis [7] = assay: Ratio of MIC in presence of 10% FBS to MIC in absence of 10% FBS for Candida parapsilosis ATCC 22019; type: functional; how it was run: as §1
A549 = assay: Cytotoxicity against human A549 cells up to 31 ug/ml after 24 hrs by resazurin-based fluorescence assay; type: cell-based; settings: a549, 24 h
How it was run: (§3)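 Cells grown in DMEM with 10% FBS at 37 °C, 5% CO2, and seeded at 10000 (HEK-293) or 3000 (BEAS-2B, A549) per well. After 16 h, exposed 24 h to 0.13–31 µg/mL final in medium with 0.1–0.4% DMSO. Resazurin added for 6–10 h; fluorescence read at 560/590 nm and survival normalized to DMSO control after background subtraction. Triton X-100 12.5% v/v positive control; duplicate.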

Aspergillus flavus = assay: Antifungal activity against Aspergillus flavus ATCC MYA-3631 after 48 hrs by broth dilution method; type: functional; settings: ATCC MYA-3631, 48 h
[8] = Solubility of the compound in DMSO; type: physicochemical
[9] = Aqueous solubility of the compound; type: physicochemical; settings: buffer
Nakaseomyces glabratus = assay: Antifungal activity against Candida glabrata ATCC 2001 after 48 hrs by broth dilution method; type: functional, CBS 138
Aspergillus terreus = assay: Antifungal activity against Aspergillus terreus ATCC MYA-3633 after 48 hrs by broth dilution method; type: functional; settings: Aspergillus terreus, ATCC MYA-3633, 48 h
How it was run: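 Molds tested per CLSI M38-A2. Spores were harvested from sporulating PDA cultures by filtering through glass wool and counted on a hemocytometer. Serial dilutions (0.03–31.3 µg/mL) were made in RPMI 1640 buffered to pH 7.0 with 0.165 M MOPS, final inoculum 5 × 10^5 CFU/mL.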

Candida albicans [10] = assay: Antifungal activity against Candida albicans ATCC 64124 after 48 hrs by broth dilution method; type: functional; how it was run: as §2
Candida albicans [11] = assay: Antifungal activity against itraconazole and fluconazole susceptible Candida albicans ATCC MYA-2310 after 48 hrs by broth dilution method; type: functional
HEK293 = assay: Cytotoxicity against HEK293 cells up to 31 ug/ml after 24 hrs by resazurin-based fluorescence assay; type: cell-based; settings: human, hek293, 24 h; how it was run: as §3
Candida albicans [12] = assay: Ratio of MIC80 for voriconazole resistant Candida albicans ATCC 64124 sessile cells to MIC for voriconazole resistant Candida albicans ATCC 64124; type: functional
Candida albicans [13] = assay: Antifungal activity against Candida albicans ATCC 10231 after 48 hrs in the presence of 10% FBS by broth dilution method; type: functional; settings: ATCC 10231, 48 h
Candida albicans [14] = assay: Antifungal activity against itraconazole and fluconazole resistant Candida albicans ATCC MYA-1003 after 48 hrs by broth dilution method; type: functional; settings: Candida albicans, ATCC MYA-1003, 48 h; how it was run: as §2
Candida albicans [15] = assay: Antifungal activity against itraconazole and fluconazole resistant Candida albicans ATCC 90819 after 48 hrs by broth dilution method; type: functional; how it was run: as §2
Aspergillus nidulans [16] = assay: Antifungal activity against Aspergillus nidulans ATCC 38163 after 48 hrs by broth dilution method; type: functional; settings: Aspergillus nidulans, ATCC 38163, 48 h
How it was run: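 A. nidulans run per CLSI M38-A2. PDA spores were filtered through glass wool and counted by hemocytometer. Test range 0.03–31.3 µg/mL in MOPS-buffered RPMI 1640 (pH 7.0), final 5 × 10^5 CFU/mL.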

Candida albicans [17] = assay: Antifungal activity against itraconazole and fluconazole susceptible Candida albicans ATCC MYA-2876 after 48 hrs by broth dilution method; type: functional
BEAS-2B = assay: Cytotoxicity against human BEAS2B cells up to 31 ug/ml after 24 hrs by resazurin-based fluorescence assay; type: cell-based; how it was run: as §3
Candida albicans [18] = assay: Antifungal activity against Candida albicans ATCC 10231 at […] ug/mL incubated for 1 hr by propidium iodide staining-based fluorescence microscopic method; type: functional
Candida albicans [19] = assay: Antifungal activity against Candida albicans ATCC 10231 at 7.8 ug/mL incubated for 1 hr by propidium iodide staining-based fluorescence microscopic method; type: functional
How it was run: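 C. albicans ATCC 10231 grown overnight in YPD broth at 35 °C with shaking at 200 rpm, then transferred to RPMI 1640. Cells were exposed to drug and stained with propidium iodide, which enters only cells with compromised membranes. Uptake was judged by fluorescence microscopy against an untreated control.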

Candida albicans [20] = assay: Inhibition of 14alpha-demethylase in Candida albicans ATCC 10231 assessed as ergosterol levels at […] by GC-MS analysis; design: scale not given: the % may be the effect or the level left
Candida albicans [21] = assay: Inhibition of 14alpha-demethylase in Candida albicans ATCC 10231 assessed as 14alpha-methyl ergosta-8,24(28)-dien-3beta,6alpha-diol levels at […] by GC-MS analysis; design: scale not given: the % may be the effect or the level left

## CCCCCCCCCCCCN1CCNCC1
Aspergillus nidulans [1]
  Ratio: 2 - 8
Candida albicans [2]
  MIC50: 7.8 mg/L (≈ 30.7 µM)
  MIC80: 31.3 mg/L (≈ 123 µM)
Candida albicans [3]
  MIC: 15.3 µM (≈ 3.89 µg/mL)
Candida albicans [4]
  MIC: 7.7 µM (≈ 1.96 µg/mL)
Candida parapsilosis [5]; Lodderomyces parapsilosis, ATCC 22019, 48 h
  MIC: 7.7 µM (≈ 1.96 µg/mL)
Pichia kudriavzevii; Pichia kudriavzevii, ATCC 6258, 48 h
  MIC: 7.7 µM (≈ 1.96 µg/mL)
Candida albicans [6]
  Ratio: 2 - 8
Candida parapsilosis [7]
  Ratio: 2 - 8
A549
  Activity: Toxic
Aspergillus flavus
  MIC: 15.3 µM (≈ 3.89 µg/mL)
[8]
  solubility: Soluble
[9]
  solubility: Soluble
Nakaseomyces glabratus; Nakaseomyces glabratus, CBS 138, 48 h
  MIC: 7.7 µM (≈ 1.96 µg/mL)
Aspergillus terreus
  MIC: 30.7 µM (≈ 7.81 µg/mL)
Candida albicans [10]; Candida albicans, ATCC 64124, 48 h
  MIC: 30.7 µM (≈ 7.81 µg/mL)
Candida albicans [11]; Candida albicans, ATCC MYA-2310, 48 h
  MIC: 15.3 µM (≈ 3.89 µg/mL)
HEK293
  Activity: Toxic
Candida albicans [12]
  Ratio: 1 - 4
Candida albicans [13]
  MIC: 3.9 mg/L
Candida albicans [14]
  MIC: 15.3 µM (≈ 3.89 µg/mL)
Candida albicans [15]; Candida albicans, ATCC 90819, 48 h
  MIC: 30.7 µM (≈ 7.81 µg/mL)
Aspergillus nidulans [16]
  MIC: 7.7 µM (≈ 1.96 µg/mL)
Candida albicans [17]; Candida albicans, ATCC MYA-2876, 48 h
  MIC: 15.3 µM (≈ 3.89 µg/mL)
BEAS-2B
  Activity: Toxic

## CCCCCCCCCCCCCCOC[C@H]1O[C@H](O[C@@H]2[C@@H](O)[C@H](O[C@H]3O[C@H](CN)[C@@H](O)[C@H](O)[C@H]3N)[C@@H](N)C[C@H]2N)[C@H](O)[C@@H](N)[C@@H]1O
Candida albicans [18]
  Activity: Active

## OC(Cn1cncn1)(Cn1cncn1)c1ccc(F)cc1F [FLUCONAZOLE]
Candida parapsilosis [5]
  MIC=<50: 6.4 µM (≈ 1.96 µg/mL)
Candida albicans [19]
  Activity: inactive
Pichia kudriavzevii
  MIC=<50: >102.2 µM
[8]
  solubility: Soluble
[9]
  solubility: Soluble
Nakaseomyces glabratus
  MIC=<50: >102.2 µM
Candida albicans [10]
  MIC=<50: >408.1 µM
Candida albicans [11]
  MIC=<50: >408.1 µM
Candida albicans [20]
  Activity: 95.9%
Candida albicans [15]
  MIC=<50: >408.1 µM
Candida albicans [17]
  MIC=<50: 50.9 µM (≈ 15.6 µg/mL)
Candida albicans [21]
  Activity: 4.1%
